From PubChem BioAssay
Hits are enriched below; roughly 2.7% of the tested compounds scored in any of these assays.
F508del corr – correctors of CFTR F508del function in bronchial epithelial cells; CFBE cells, YFP halide quenching; stimulated with forskolin plus potentiator P3; % fluorescence drop versus neutral controls; activity (quench increase), % at 7.58 µM; actives 0.36% (n = 350,000);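 active means mean added fluorescence quench of at least 8% versus neutral control, with both replicates also reaching 8%; inconclusive means only one of the mean or replicate conditions met; inactive means mean below 8% and not both replicates reaching 8%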;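 further: cells transiently co-express mutant CFTR-F508del with the halide-sensitive YFP; corrector assay measuring rescue of mutant channel to the surface after 24 h compound exposure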
E-selectin induc – E-selectin induction on HUVECs; activation, % at 7.58 µM; actives 0.37% (n = 260,000); HUVEC E-selectin immunofluorescence imaging; normalized: neutral wells 0, TNF-alpha wells 100; AID 686992;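 active means mean E-selectin-positive cell signal at least 10% of the positive control, reached in at least 60% of replicates, without over 20% cell loss; inconclusive means no rule given, readout overlaps actives, possibly toxicity-flagged; inactive means the rest, including those meeting only one limit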
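System: HUVEC, human umbilical vein endothelial cells; quantity: 3,000 cells/well; buffer or medium: EGM-2 medium, gelatin-coated wells; dosing: single-point compound dose; detection: immunofluorescence imaging; evaluation: % PE-positive cells; benchmarks: TNF-alpha, DMSO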
Env fusion inh – inhibitors of HIV Env-mediated cell fusion. AID 651610. actives 1.1% (n = 360,000). HeLa-JRFL Env/CEM21 cell fusion, luciferase. inhibition, % at 12.3 µM;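 active means mean replicate inhibition score of at least 50 and every replicate individually at or above 50; inconclusive means only one of the two criteria met; inactive means mean below 50 and not all replicates reaching 50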
S100A4 MyoIIA – blocks human S100A4 binding to myosin IIA peptide | S100A4/TAMRA-MyoIIA peptide fluorescence polarization | actives 0.14% (n = 360,000) | AID 652163 | inhibition, % at 10.7 µM;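 active means mean inhibition of at least 70% across replicates, with every replicate also reaching that level; inconclusive means mean inhibition reaches 70% but some replicates fall short; inactive means mean inhibition below 70%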
Target sequence (P26447 whole entry, looked up): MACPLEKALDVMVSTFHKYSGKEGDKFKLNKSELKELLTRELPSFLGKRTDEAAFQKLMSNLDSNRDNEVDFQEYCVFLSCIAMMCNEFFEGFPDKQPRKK
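Test system: S100A4 monomer protein; Medium: HEPES pH 7.2 with CaCl2, KCl, NaCl, DTT, Triton; Probe or stimulus: TAMRA-labelled myosin IIA heavy-chain peptide probe, 5 nM; Doses: one dose per compound; Times: polarization read 5 min after assay mix addition, stable 5–60 min; Benchmarks: neutral control DMSO, positive control TFP.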
FGF22 binding – binders of recombinant human FGF22 by thermal shift | Q9HCT0 | SYPRO orange fluorescence; percent of sucrose octasulfate shift, DMSO zero | activity (Tm shift, normalised), % at 9.99 µM | actives 1.5% (n = 340,000);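 active means mean Tm shift, scaled 0 neutral to 100 positive control, at about 1.3% or above, every replicate too, limit read from the data; inconclusive means no clear call, values can overlap the other calls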
Target sequence (Q9HCT0 whole entry, looked up): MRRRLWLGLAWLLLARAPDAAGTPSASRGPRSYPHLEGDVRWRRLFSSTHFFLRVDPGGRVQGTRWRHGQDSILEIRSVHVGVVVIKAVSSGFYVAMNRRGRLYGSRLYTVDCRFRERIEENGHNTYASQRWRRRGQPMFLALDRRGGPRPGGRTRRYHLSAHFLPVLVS
Large screens that a line does not name were inactive; [ ] = dose if it differs, or a comment.

O=C(Nc1ccc(F)cc1)Nc1ccccc1NS(=O)(=O)c1cccs1	FGF22 binding 49
C[C@@H]1CCCCO[C@@H](CN(C)CC2CCCCC2)[C@@H](C)CN([C@H](C)CO)C(=O)c2cc(NS(=O)(=O)c3cn(C)cn3)ccc2O1	S100A4 MyoIIA 133
CCS(=O)(=O)Nc1ccc2c(c1)C(=O)N(C)[C@H]1CC[C@H](CC(=O)NC)O[C@H]1CO2	none (no result: FGF22 binding)
Cc1ccccc1-c1nc(CN2CCC(C(=O)NCCC3=CCCCC3)CC2)c(C)o1	Env fusion inh 72.6 (no result: F508del corr, S100A4 MyoIIA, FGF22 binding)
O=C(CCSc1ccccc1)N1CCCC1	FGF22 binding 44 (no result: E-selectin induc)
CCS(=O)(=O)c1ncc(Cl)c(C(=O)Nc2ccc(S(=O)(=O)N3CCCC(C)C3)cc2)n1 (configuration not stated)	Env fusion inh 56.9
CC(=O)c1ccc(Nc2nc(N3CCOCC3)nc(N3CCOCC3)n2)cc1	none (no result: E-selectin induc)
CCOc1ccc(/C=N/Nc2cc(N3CCOCC3)ncn2)c(O)c1	none
Cc1c(NC(=O)CSc2ncnc3c2cnn3-c2ccccc2)c(=O)n(-c2ccccc2)n1C	none
O=C(C[C@H]1C/C=C\CC[C@H](Cc2ccc(F)cc2)C(=O)O[C@@H](c2ccccc2)CNC1=O)N[C@H](CO)Cc1ccccc1	none
CC=Cc1ccc2n(c1=O)C[C@H]1[C@H](CO)[C@@H](C(=O)NCCC)N(Cc3ccccn3)[C@@H]21 (mixture of isomers)	none (no result: Env fusion inh)
Cc1c(C=O)c2ccccc2n1CC(=O)NC(C)c1ccccc1 (configuration not stated)	FGF22 binding 43
COCC(=O)Nc1ccc2c(c1)[C@H]1C[C@@H](CC(=O)NCC3CC3)O[C@@H](CO)[C@H]1O2	none (no result: Env fusion inh)
CC(C)NC(=O)N[C@@H]1CC[C@H](CCNC(=O)C2CCOCC2)O[C@H]1CO	none
C=CCOc1c(Br)cc(CNc2ccc(NC(=O)C(C)C)c(OC)c2)cc1OC	Env fusion inh 89.7 (no result: F508del corr, E-selectin induc, S100A4 MyoIIA, FGF22 binding)
Cc1ccc(-c2ccc3c(c2)O[C@@H](CN(C)Cc2ccccn2)[C@@H](C)CN([C@@H](C)CO)S3(=O)=O)cc1	none
COc1ccc(/C=N/n2cnnc2)cc1Br	none
O=C(C[C@@H]1CC[C@@H](NC(=O)Nc2ccc(C(F)(F)F)cc2)[C@@H](CO)O1)NCCN1CCCC1	none
CCOC(=O)N/N=C(\CCC(=O)O)c1cccs1	none (no result: E-selectin induc)
N#Cc1c(Nc2ccc(F)cc2)sc(C(=O)c2ccccc2)c1N	FGF22 binding 43.0
O=C(/C=C/c1ccccn1)c1ccc(Br)cc1O	E-selectin induc 105 (no result: F508del corr)
Cc1cc(Cl)ccc1NC(=O)COC(=O)c1nc2nccc(C)n2n1	FGF22 binding 43.3
CCOC(=O)c1sc(Nc2nc(C)cc(C)n2)nc1C	F508del corr 13
Cc1ccccc1P(=O)(c1ccccc1)c1ccccc1C	FGF22 binding 44.0
O=C(c1ccc(Cl)c(Cl)c1)N1CCC(=O)N(C(CO)Cc2ccccc2)CC1 (configuration not stated)	none
CN1C(=O)NC(c2ccccc2[N+](=O)[O-])C2=C1CCCC2=O (configuration not stated)	S100A4 MyoIIA 117.4
CCCC#Cc1cnc2c(c1)C(=O)N([C@@H](C)CO)C[C@@H](C)[C@@H](CN(C)C(=O)CN1CCOCC1)O2	none (no result: S100A4 MyoIIA, FGF22 binding)
Cc1ccc(NC(=O)NCc2ccccn2)cc1	none (no result: F508del corr, E-selectin induc, S100A4 MyoIIA, FGF22 binding)
CCn1c2c(c(=N)c3c1CCC3)CCC2	none (no result: F508del corr, E-selectin induc)
COc1cccc2c1OCC(CN1CCN(CCC(C)C)C(CCO)C1)=C2 (configuration not stated)	FGF22 binding 43.2 (no result: E-selectin induc)
CC(C)(C)c1ccc(N/N=C(\C#N)S(=O)(=O)C(C)(C)C)cc1	none (no result: E-selectin induc)
COC(=O)c1cc2c(=O)c3ccccc3oc2nc1/C=C/N(C)C	F508del corr 28
CCOC(=O)c1sc(Nc2nc(C)cc(OC)n2)nc1C	none
O=C(CCSc1ccc(Br)cc1)Nc1cccnc1	FGF22 binding 44 (no result: E-selectin induc)
C[C@H]1CCCCO[C@@H](CN(C)C(=O)Nc2ccc(C(F)(F)F)cc2)[C@@H](C)CN([C@@H](C)CO)C(=O)c2cc(NC(=O)Nc3ccc4c(c3)OCO4)ccc2O1	F508del corr 8.1
Oc1ccc(C[C@H]2CNC(=S)N2CC2CCCN2C[C@H](Cc2ccc(O)cc2)N2C[C@H](Cc3ccc(O)cc3)N(CC3CCCCC3)C2=S)cc1 (some centres not stated)	Env fusion inh 91
CN(C)c1ccc(O)c2c1CC1CC3[C@@H](N(C)C)C(=O)C(C(N)=O)C(=O)[C@]3(O)C(=O)C1C2=O (some centres not stated)	Env fusion inh 87
CCn1cc(-c2ccnc3cc(C(=O)O)nn23)c(C)n1	FGF22 binding 43.2 (no result: E-selectin induc)
CNC[C@@H](CC1CCCCC1)NC[C@H](CC(C)C)NCCc1cccc(C(F)(F)F)c1	Env fusion inh 93
CN(NS(=O)(=O)c1ccc(Cl)cc1)c1nc(C(F)(F)F)nc2ccccc12	FGF22 binding 44.1 (no result: E-selectin induc)
CC1CCCN(C(=O)C(C)Sc2nc(-c3ccccc3)cc(C(F)(F)F)n2)C1 (configuration not stated)	Env fusion inh 57 (no result: F508del corr, E-selectin induc, S100A4 MyoIIA, FGF22 binding)
C[C@@H]1CN([C@H](C)CO)C(=O)c2cc(C#Cc3ccccn3)cnc2O[C@@H]1CN(C)C(=O)c1ccccn1	none
COc1ccccc1CN1C[C@@H]2C[C@@H](C3=Cc4cc(Cl)ccc4OC3)N3CCC[C@@]23C1=O	Env fusion inh 66.6
COc1ccc(NC(=O)Nc2ccc3c(c2)C(=O)N([C@@H](C)CO)C[C@H](C)[C@H](CN(C)Cc2ccccc2)OCCCC[C@H](C)O3)cc1	Env fusion inh 86[16.7 µM]
CC(C)NC(=O)N1[C@@H](CO)[C@@H](c2ccccc2)C12CN(C(=O)Cc1ccccc1)C2	none (no result: Env fusion inh)
CC(C)CC#Cc1ccc([C@H]2[C@H](CO)N3CCCCN(S(=O)(=O)c4ccc(F)cc4)C[C@@H]23)cc1	none (no result: Env fusion inh)
O=C(Nc1ccc(F)cc1)N1C[C@H]2[C@@H](c3ccccc31)[C@@H](CO)N2C(=O)c1ccccc1F	none (no result: Env fusion inh)
COc1ccc(NC(=O)N(C)C[C@@H]2Oc3ncc(C#Cc4ccc(F)cc4)cc3C(=O)N([C@H](C)CO)C[C@@H]2C)cc1	none
CC(C)CNC(=O)COc1ncnc2sccc12	none
C=CCN1C(=O)C(CC(=O)Nc2ccccc2)N(Cc2ccccn2)C1=S (configuration not stated)	FGF22 binding 43.7
CN(Cc1ccccc1)C(=O)CN1C(=O)NC2(CCCc3sccc32)C1=O (configuration not stated)	FGF22 binding 43
COc1ccc(CC(=O)Nc2nccs2)cc1S(=O)(=O)N1CCOCC1	F508del corr 17.0 (no result: Env fusion inh)
